# Reference: article PMC4472004 (Molecular cancer therapeutics, 2014)
# How the values were obtained:
# [1] = biological target: PSMA receptor on PC3pip cells (Homo sapiens, UniProt Q04609); assay: Competitive binding assay
# Procedure, shortened: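 PC3pip cells (PSMA-transduced PC3; RPMI-1640 with 2 mmol/L L-glutamine and 10% FBS, 37°C, 5% CO2), 5 × 10^5 per tube, incubated 1 h at 37°C with varying test compound concentrations plus 12 nmol/L [3H]-methyl-cysteine urea PSMA radioligand. Cells pelleted at 3,000 × g for 5 min at 4°C and washed 3× with cold PBS. Bound radioactivity by scintillation counting; IC50 from curve fitting.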
# PC3pip tumors = assay: In vivo NIR imaging; design: species or system mice; conditions: coinjection; up to 1,000-fold excess of Cys-CO-Glu or PSMA-1; 100-fold excess of ZJ-MCC-Ahx-YYYG
# Chain of PSMA receptor on PC3pip cells (Q04609 whole entry): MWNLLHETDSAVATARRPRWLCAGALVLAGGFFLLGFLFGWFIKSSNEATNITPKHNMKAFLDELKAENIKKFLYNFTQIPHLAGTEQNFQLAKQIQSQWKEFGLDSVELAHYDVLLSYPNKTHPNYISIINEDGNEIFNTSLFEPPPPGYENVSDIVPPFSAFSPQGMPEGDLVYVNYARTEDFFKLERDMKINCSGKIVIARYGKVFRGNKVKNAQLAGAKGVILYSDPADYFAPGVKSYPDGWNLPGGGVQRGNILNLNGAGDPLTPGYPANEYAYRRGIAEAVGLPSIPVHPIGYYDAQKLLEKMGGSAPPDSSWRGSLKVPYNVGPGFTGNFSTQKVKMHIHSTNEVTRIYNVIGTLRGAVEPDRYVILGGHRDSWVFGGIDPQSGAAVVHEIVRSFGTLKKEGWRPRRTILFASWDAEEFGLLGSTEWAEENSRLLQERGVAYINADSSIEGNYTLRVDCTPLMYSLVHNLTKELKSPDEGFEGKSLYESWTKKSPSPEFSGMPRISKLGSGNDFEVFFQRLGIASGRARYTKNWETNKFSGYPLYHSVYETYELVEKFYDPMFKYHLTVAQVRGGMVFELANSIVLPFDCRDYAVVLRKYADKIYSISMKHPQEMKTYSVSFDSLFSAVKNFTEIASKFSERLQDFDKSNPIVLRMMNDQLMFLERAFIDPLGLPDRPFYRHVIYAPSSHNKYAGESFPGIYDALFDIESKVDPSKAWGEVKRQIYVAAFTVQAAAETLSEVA
compound,measurement,setting,value
Glu-CO-Glu'-Amc-Ahx-Glu-Glu-Glu-Lys-NH2 [PSMA-1],binding affinity better than the parent ligand Cys-CO-Glu,[1]; ratio of IC50 values,4.3 fold
same,effectiveness as in vivo competitor of the PSMA-1–NIR probes,PC3pip tumors,unable to achieve effective competition
"NCCCC[C@H](NC(=O)N[C@@H](CCC(=O)O)C(=O)O)C(=O)O [Cys-CO-Glu, (S)-2-(3-((S)-5-amino-1-carboxypentyl)ureido)pentanedioic acid]",IC50,[1],9.93 ± 0.07 nM
same,effectiveness as in vivo competitor of the PSMA-1–NIR probes,PC3pip tumors,unable to achieve effective competition
